Source: PubChem BioAssay (The Scripps Research Institute Molecular Screening Center)
HEK293 NFkB inh: inhibitors of PMA/ionomycin-induced NF-kB reporter, primary screen, antigen receptor NF-kB inhibitor project, cell-based, HEK-293 luciferase reporter, luminescence; HEK-293 NF-kB luciferase reporter; inhibition, % at 3 µM; 0.21% of 62,000 active; AID 465, 2006;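 active = inhibition above the mean of all tested compounds plus 3 SD, cut at about 40% in these data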;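 also: 0% = stimulated DMSO wells and 100% = 10 µM reference inhibitor 5653914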
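Signal: luciferase luminescence; Material: HEK-293 cells with stable firefly luciferase reporter driven by four HIV NF-kB elements; Probe or stimulus: PMA with ionomycin; Replication: tested once; Times: 1 h compound pretreatment, then 16 h stimulation at 37 °C, 5% CO2; Benchmarks: DMSO and 10 µM reference inhibitor; Evaluation: per-plate % inhibition versus controls.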
5HT1a antag: human 5-HT1a receptor antagonists, primary screen, cell-based, CHO, Ga15 NFAT-bla reporter | AID 612, 2007 | CHO 5-HT1a Ga15 NFAT-bla reporter, antagonist mode | 5-hydroxytryptamine receptor 1A (Homo sapiens), P08908 | 0.68% of 62,000 active | inhibition, % at 10 µM;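 active = inhibition above the mean of all tested compounds plus 3 SD, cut at about 43% in these data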;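 also: receptor stimulated by 5-CT agonist at 100 nM near EC80; beta-lactamase reporter measured by ratiometric fluorescence of a cleavable substrate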
5HT1E antag: 5-HT1E receptor antagonists, primary screen, cell-based, HTS | 5-hydroxytryptamine receptor 1E (Homo sapiens), P28566 | CHO 5-HT1E Ga15 NFAT-bla reporter, FRET, antagonist | inhibition, % at 6 µM | 0.99% of 65,000 active | AID 571, 2007;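 active = inhibition above a set limit, the mean inhibition across every tested compound plus 3 SD, cut at about 29% in these data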;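 also: signal is the 460 over 535 nm emission ratio of beta-lactamase substrate; 0% = agonist plus DMSO wells and 100% = wells without agonist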
Target sequence (P28566 whole entry, looked up): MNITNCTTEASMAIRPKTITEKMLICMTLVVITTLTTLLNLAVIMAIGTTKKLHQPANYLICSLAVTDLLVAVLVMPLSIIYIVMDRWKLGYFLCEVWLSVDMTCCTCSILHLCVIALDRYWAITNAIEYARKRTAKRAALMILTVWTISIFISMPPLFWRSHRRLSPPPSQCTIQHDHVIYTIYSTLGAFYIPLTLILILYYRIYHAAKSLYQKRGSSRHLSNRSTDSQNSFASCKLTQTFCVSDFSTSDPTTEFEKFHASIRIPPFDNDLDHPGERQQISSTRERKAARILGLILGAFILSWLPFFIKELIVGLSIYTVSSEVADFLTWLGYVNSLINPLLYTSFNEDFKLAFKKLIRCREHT
5HT1E ag: 5-HT1E receptor agonists, primary screen, cell-based, HTS; CHO 5-HT1E Ga15 NFAT-bla reporter, FRET; 0% DMSO wells, 100% control agonist wells; AID 574, 2007; 0.69% of 65,000 active; 5-hydroxytryptamine receptor 1E (Homo sapiens), P28566; activation, % at 6 µM;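 active = activation above a set limit, the screen-wide mean activation plus 3 SD, cut at about 8.5% in these data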;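 also: 100% = positive control agonist at 1 µM giving full maximal response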
5HT1a ag: human 5-HT1a receptor agonists, primary screen, cell-based, CHO, Ga15 NFAT-bla reporter. CHO 5-HT1a Ga15 NFAT-bla reporter, FRET ratio; 0% basal, 100% maximal reference agonist. AID 567, 2006. 0.56% of 65,000 active. 5-hydroxytryptamine receptor 1A (Homo sapiens), P08908. activation, % at 10 µM;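 active = activation above the screen-wide mean activation plus 3 SD, cut at about 19% in these data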;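 also: 0% = DMSO wells and 100% = 5-CT at EC100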
* marks the source's active call; other numbers are inactive results; / = no result given. Shown are actives, neighbours in structure and some others; about 2.6% of the full set was active somewhere.

SMILES | HEK293 NFkB inh | 5HT1a antag | 5HT1E antag | 5HT1E ag | 5HT1a ag
O=S(=O)(c1cccc(Cl)c1)N1CCCC1 | -4.0 | 0.7 | 2.6 | 130.8* | 2.0
CC(C)Oc1cccc(C(=O)Nc2ccc(N3CCN(S(C)(=O)=O)CC3)cc2)c1 | 10.9 | -3.0 | -1.0 | -0.4 | -0.7
Cc1cc(C(=O)NCc2cccnc2)n(-c2ccccc2)n1 | 8.1 | -11.9 | -0.3 | 0.4 | 0.1
COc1cccc(OCCOCCNCCO)c1 | 16.3 | -0.1 | 1.9 | -0.1 | 42.0*
O=C(NCc1ccccc1F)C1CCCN(C(=O)NC2CCCCC2)C1 (configuration not stated) | 10.3 | 13.9 | -5.4 | 0.3 | -1.4
COc1cc(Cn2c(-c3nonc3N)nc3ccccc32)ccc1C | 22.8 | 64.3* | 52.2* | -1.2 | -5.5
CC(C)(C)OC(=O)N[C@@H](Cc1ccccc1)c1nnc(SCC(=O)O)o1 | -5.9 | -9.4 | 10.3 | 1.3 | -1.7
CCSCCOC(=O)C1=C(C)NC(=O)NC1c1ccc2c(c1)OCO2 (configuration not stated) | 6.7 | -7.2 | 21.3 | 0.7 | 199.9*
COc1ccc(OC)c(C(=O)c2ccc(C(=O)N3CCCCC3)cc2)c1 | 10.9 | 0.5 | 8.5 | 0.2 | 24.6*
N#CC1=C(N)Oc2n[nH]c(-c3ccc(F)cc3)c2C1c1ccncc1 (configuration not stated) | 2.2 | 4.6 | 4.7 | -0.2 | 0.0
CCOC(=O)c1ncn2c1C(=O)OC2(C)C | 3.1 | 7.8 | 3.0 | -0.6 | -3.0
CC1(C)Cc2c(C#N)c(NCc3ccco3)nc(-c3ccco3)c2CO1 | / | / | -3.1 | 11.2* | 54.1*
CC1(C)Cc2c(c(N3CCOCC3)nc3snc(N)c23)CO1 | / | / | 10.6 | 1.3 | 359.4*
COc1cccc(CNC(=O)C2CCCN(S(=O)(=O)c3c(C)n[nH]c3C)C2)c1 (configuration not stated) | 6.3 | 6.8 | 3.6 | -1.4 | -1.7
Cc1nn(Cc2ccccc2)c2sc(C(=O)NCc3cccnc3)cc12 | -7.9 | 1.7 | 14.4 | -0.1 | 38.8*
CC1CCN(C(=O)CSc2nnc(Cc3cc(=O)[nH]c(=O)[nH]3)n2-c2ccc(Cl)cc2)CC1 | 8.7 | -7.0 | -17.6 | 0.5 | -0.3
O=C(CCn1c(=O)sc2ccccc21)NCc1cccs1 | 10.2 | 10.0 | 12.8 | -2.0 | 74.0*
COc1cccc2sc(Nc3nnc(-c4cccs4)o3)nc12 | -56.8 | 45.7* | 6.8 | 0.2 | -7.5
O=C1C2=C(Nc3ccccc3SC2c2ccco2)c2ccccc21 (configuration not stated) | 17.2 | 70.0* | 8.3 | -0.1 | -1.2
CCN(CC)C(=O)CSc1nc2ccccc2c(=O)n1CCC(=O)NCc1ccc(F)cc1 | 11.5 | -0.4 | 12.7 | -0.1 | -0.1
CC1(C)CC(=O)C(C=Nc2ccc3cn[nH]c3c2)=C(O)C1 | 6.3 | 35.7 | 39.8* | -0.5 | -2.8
O=C(c1ccco1)N1CCN(C(=O)C2CCN(S(=O)(=O)Cc3ccccc3)CC2)CC1 | 7.6 | -0.7 | 2.2 | -0.7 | -2.3
Cc1ccc(-c2nc(-c3ccccn3)no2)cc1 | 80.3* | 2.4 | 3.2 | 0.0 | 3.4
CC(=O)Nc1ccc(S(=O)(=O)N2CCC(n3cnc4cc(F)ccc43)CC2)cc1 | 13.1 | 14.0 | -3.5 | 0.4 | -2.9
O=C(NC1CCCCC1)C(c1ccccc1F)N(Cc1ccco1)C(=O)Cn1nnc2ccccc21 (configuration not stated) | 10.7 | 54.7* | 10.6 | -1.0 | 1.4
SMILES | HEK293 NFkB inh | 5HT1a antag | 5HT1E antag | 5HT1E ag | 5HT1a ag
CCOc1ccccc1-c1nnc(SCC(=O)NC2CC3CCC2C3)n1CC (configuration not stated) | 18.8 | 1.6 | -1.1 | 10.9* | -4.8
CCn1nnc(-c2ccccc2NC(=O)c2cc(OC)c(OC)c(OC)c2)n1 | 19.8 | 3.3 | 31.1* | 1.2 | 0.7
CCC(COC(=O)Nc1cccc(C)c1)NC(=O)OCC(C)C (configuration not stated) | 1.4 | 20.1 | 0.5 | -0.6 | -3.8
O=C(CSc1nnnn1-c1ccccc1)Nc1nsc(-c2ccc(Cl)cc2)n1 | 7.1 | 50.4* | -10.7 | 0.7 | 0.4
CCOC(=O)c1ccc(NC(=O)COC)cc1 | 6.1 | -4.7 | 1.6 | -0.6 | -0.5
CCOc1ccccc1C(=O)Nc1nncs1 | 9.9 | 0.5 | 11.1 | 0.1 | -0.6
Cc1nc2ccccc2c2oc(C(=O)NCc3ccccn3)cc12 | 28.8 | 0.9 | -1.1 | 0.1 | 34.2*
O=C(CCN1CCN(c2ccccc2F)CC1)c1ccc(Br)cc1 | 20.6 | 6.8 | 2.9 | 34.4* | 1.4
O=C1CC(C(=O)Nc2ccc(C(=O)N3CCOCC3)cc2)C2(CCCCC2)O1 (configuration not stated) | 4.9 | -14.5 | -1.2 | -0.4 | -1.3
COc1ccc(OC)c(C(=O)CSc2nnc(Cc3cccs3)n2C)c1 | 8.1 | 12.9 | 0.7 | -0.1 | -2.2
CCSc1ccc2nnc(-c3cccc(F)c3)n2n1 | 13.5 | -4.0 | 12.1 | -0.8 | 2.6
COC(=O)c1ccccc1NC1c2ccccc2C(=O)N1c1cccnc1 (configuration not stated) | 4.1 | 11.9 | 12.7 | -0.9 | 56.1*
O=C1CC(Sc2nnc(-c3ccccc3O)o2)C(=O)N1c1ccccc1 (configuration not stated) | 13.7 | 12.0 | 3.5 | 0.6 | -2.1
COc1ccccc1C1N(c2ccc(Cl)cc2)C(=O)C2CCCN21 (configuration not stated) | -27.6 | 3.3 | 7.5 | 15.0* | -0.4
CC(C)OCCCn1c(=NC(=O)c2ccncc2)c(C#N)cc2c(=O)n3ccccc3nc21 | 25.3 | -33.7 | -5.6 | 9.1* | 37.2*
O=C(NC1CS(=O)(=O)CC1NCc1ccco1)c1ccccc1 (configuration not stated) | -11.0 | 5.3 | 10.5 | -0.8 | 1.1
Cc1noc(C)c1CSc1nc2ccccc2[nH]1 | 15.5 | -2.3 | 13.7 | -1.2 | 67.0*
CS(=O)(=O)Nc1ccc(S(=O)(=O)Nc2nccs2)cc1 | -7.1 | 2.9 | 6.4 | 10.4* | -2.6
O=S(=O)(c1ccc(Oc2ccc(Br)cc2)cc1)N1CCOCC1 | 7.7 | 10.7 | -0.3 | 0.2 | -2.5
Cc1nn(-c2ccccc2)c2sc(C(=O)N3CCOCC3)cc12 | -2.3 | 7.9 | 36.2* | 0.7 | 0.6
